Reference: paper PMC4818360 (Iranian Journal of Basic Medical Sciences, 2016)

What was measured:
[1] = Hydrogen peroxide scavenging assay; conditions: at 0.312 mg/ml, 20 min, 230 nm, mean ± SD (n = 3)
In short: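 H2O2 was made at 40 mM in saline phosphate buffer, pH 7.4, and its level checked at 230 nm. 100 μl of methanolic test compound or standard solution (0.312 mg/ml) went into 2 ml of H2O2 solution. A230 was read after 20 min against a blank of compound in buffer without H2O2. Scavenging % = (Ac−At)/Ac×100. BHT and gallic acid were standards; three replicates.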

[2] = DPPH free radical scavenging assay; conditions: methanolic solutions, 30 min, 517 nm, mean ± SD (n = 3)
In short: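 DPPH stock (60 μM in methanol), 1 ml, mixed with 1 ml of test compound or standard at 0.0125, 0.025, 0.05, 0.1 and 0.2 mg/ml. Shaken, left 30 min, then read at 517 nm. Scavenging % = (Ac−At)/Ac×100, where the control holds all reagents except the compound. BHT was the standard. IC50 came from logarithmic non-linear regression; three replicates.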

[3] = target: mushroom tyrosinase (EC 1.14.18.1) (Agaricus bisporus, UniProt C7FF04); assay: biochemical
Sequence of mushroom tyrosinase (EC 1.14.18.1) (C7FF04 1-392): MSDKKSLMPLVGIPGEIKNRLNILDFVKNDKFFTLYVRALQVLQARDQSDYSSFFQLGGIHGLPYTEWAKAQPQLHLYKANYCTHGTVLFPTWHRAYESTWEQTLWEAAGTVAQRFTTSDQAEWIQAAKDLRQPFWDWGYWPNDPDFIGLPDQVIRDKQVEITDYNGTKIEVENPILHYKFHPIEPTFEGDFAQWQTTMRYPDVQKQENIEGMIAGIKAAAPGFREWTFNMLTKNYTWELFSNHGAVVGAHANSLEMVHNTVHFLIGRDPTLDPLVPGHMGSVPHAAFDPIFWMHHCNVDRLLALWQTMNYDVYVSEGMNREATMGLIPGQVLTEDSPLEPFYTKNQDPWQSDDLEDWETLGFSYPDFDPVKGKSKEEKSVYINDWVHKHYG

| IC50 values for DPPH [2] | IC50 [3] | Structure (SMILES) | H2O2 Scavenging [1] |
| --- | --- | --- | --- |
| 34.38 ± 1.9 mg/L | 404 ± 14 µM | Cn1cc(O)c(=O)cc1CNc1ccc(O)cc1 [Compound 3, 5-Hydroxy-2-[(4-hydroxyphenylamino)methyl]-1-methylpyridin-4(1H)-one] | 63.70±1.49% |
| 25.17 ± 1.8 mg/L | 217 ± 9 µM | O=c1cc(CNc2cccc([N+](=O)[O-])c2)[nH]cc1O [Compound 11, 5-Hydroxy-2-[(3-nitrophenylamino)methyl]pyridin-4(1H)-one] | 61.77±1.16% |

The remaining lines, values behind:

| Structure (SMILES) | IC50 values for DPPH [2] | IC50 [3] | H2O2 Scavenging [1] |
| --- | --- | --- | --- |
| Cc1cc(C(C)(C)C)c(O)c(C(C)(C)C)c1 [BHT, Butylated hydroxyl toluene, reference compound] | 49.19 ± 1.7 mg/L |  | 78.52±1.85% |
| COc1ccc(NCc2cc(=O)c(O)cn2C)cc1 [Compound 2, 5-Hydroxy-2-[(4-methoxyphenylamino)methyl]-1-methylpyridin-4(1H)-one] | 44.62 ± 2.9 mg/L | 617 ± 19 µM | 64.97±0.96% |
| O=C(O)c1cc(O)c(O)c(O)c1 [Galic acid, gallic acid, reference compound] |  |  | 97.39±0.76% |
